# Assay outcomes from PubChem BioAssay.
# Rad51 HR inh – blocks human Rad51 in homologous recombination; inhibition, % at 10 µM; AID 1385; actives 0.085% (n = 200,000); hRad51 DNA strand exchange, fluorescence dequenching;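 active = inhibition above 40% at the single screening dose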
#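 System: hRad51 filaments on single-stranded DNA; reagent: Fluorescein- and BHQ1-tagged 47-mer duplex; compound dosing: one concentration, 10 µM final; timing: filaments 15 min 37 °C, then compound 30 min; measured by: fluorescein emission 520 nm, excitation 485 nm; benchmarks: per-plate controls and blanks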
# CHT inh – inhibits the human high affinity choline transporter. Q9GZV3. CHT-expressing cells, membrane potential dye, choline response; hits give low values. B-score at 10 µM. actives 0.86% (n = 310,000). AID 488975;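 active = B-score over 3 SD under the library average, and starting fluorescence ratio not unusually high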;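 also: choline stimulus applied at its EC90 after an EC20 pre-addition; B-score computed on integrated fluorescence ratio after choline addition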
# CHT allo act – allosterically activates the human high affinity choline transporter; B-score at 10 µM; actives 0.49% (n = 310,000); CHT-expressing cells, membrane potential dye, choline EC20; hits give high values; LV-AA mutant CHT in HEK293 cells;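 active = initial fluorescence not abnormally high and integrated response B-score, plate-corrected, over 3 SD above library mean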
# Cl transport mod – modulates chloride dependent transport by human KCC2; Q9H2X9; KCC2 cells, thallium flux FluoZin-2 fluorescence; B-score of Tl+ flux slope (higher = more flux/activation; lower = inhibition) at 10 µM; actives 2.2% (n = 190,000);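 active = thallium flux slope and its plate-corrected score both differing from the plate sample mean at a set confidence after two filtering rounds, in either direction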;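 also: slope of fluorescence scaled to starting intensity during 10 to 20 s after thallium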
# Target sequence (Q9H2X9 whole entry, looked up): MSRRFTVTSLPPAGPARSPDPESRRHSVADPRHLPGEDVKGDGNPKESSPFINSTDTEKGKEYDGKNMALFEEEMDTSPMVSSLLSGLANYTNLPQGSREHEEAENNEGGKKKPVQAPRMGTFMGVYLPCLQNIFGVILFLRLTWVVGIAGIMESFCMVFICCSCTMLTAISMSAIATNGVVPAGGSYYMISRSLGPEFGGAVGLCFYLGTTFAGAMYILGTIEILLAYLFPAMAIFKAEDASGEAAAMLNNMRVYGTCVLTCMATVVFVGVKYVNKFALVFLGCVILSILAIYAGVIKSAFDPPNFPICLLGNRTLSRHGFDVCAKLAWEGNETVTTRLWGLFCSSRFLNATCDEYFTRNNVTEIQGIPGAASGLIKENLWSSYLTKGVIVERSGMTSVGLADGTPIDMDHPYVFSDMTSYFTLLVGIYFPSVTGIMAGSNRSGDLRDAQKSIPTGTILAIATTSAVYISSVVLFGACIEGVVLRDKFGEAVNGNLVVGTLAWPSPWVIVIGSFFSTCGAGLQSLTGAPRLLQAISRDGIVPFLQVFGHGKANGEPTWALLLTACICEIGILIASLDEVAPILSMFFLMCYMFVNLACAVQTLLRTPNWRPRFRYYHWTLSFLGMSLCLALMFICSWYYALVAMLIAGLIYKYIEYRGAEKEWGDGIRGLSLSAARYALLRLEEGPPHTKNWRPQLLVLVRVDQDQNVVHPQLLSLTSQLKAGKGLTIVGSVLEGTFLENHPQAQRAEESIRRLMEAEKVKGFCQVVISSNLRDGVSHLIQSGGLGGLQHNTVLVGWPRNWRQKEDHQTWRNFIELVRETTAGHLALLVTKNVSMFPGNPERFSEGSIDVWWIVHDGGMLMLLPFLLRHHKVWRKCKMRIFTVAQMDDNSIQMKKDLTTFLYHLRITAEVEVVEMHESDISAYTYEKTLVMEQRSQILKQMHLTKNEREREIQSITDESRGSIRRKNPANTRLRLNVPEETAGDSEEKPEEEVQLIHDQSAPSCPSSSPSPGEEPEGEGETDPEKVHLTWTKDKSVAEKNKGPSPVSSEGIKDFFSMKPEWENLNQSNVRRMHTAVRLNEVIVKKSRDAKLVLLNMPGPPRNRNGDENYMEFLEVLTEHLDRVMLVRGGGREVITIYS
# KCC2 secondary – confirmation of human KCC2 transport modulators. shares compounds with Cl transport mod. HEK293-KCC2, thallium flux, FluoZin2 fluorescence; hits give high values. normalised thallium flux (F/F0 slope) at 10 µM. actives 15% (n = 3,700). AID 1713;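 active = thallium flux slope above the same plate's solvent-only control mean plus 3 SD; inconclusive = the two replicate wells disagree; inactive = no significant difference from solvent-only control wells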
# KCC2 bumet counter – thallium flux persisting under bumetanide in KCC2 cells, counter-screen secondary assay; HEK293-KCC2 + bumetanide/ouabain, thallium flux FluoZin2; hits give high values; shares compounds with Cl transport mod; normalized thallium flux at 10 µM; actives 49% (n = 3,700);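 active = thallium entry rate above the same plate's blocked-transporter control wells by more than 3 SD; inconclusive = the two repeat wells disagree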;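 also: raw slope of fluorescence over initial fluorescence between 10 and 20 s after thallium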
# KCC2 sec2 – KCC2 (human) modulation, second secondary assay | shares compounds with Cl transport mod | HEK293-KCC2, thallium flux FluoZin2 fluorescence; actives lie on both sides; F/F0 rise rate, 10–20 s post-thallium | normalized thallium flux at 10 µM | actives 23% (n = 3,700) | AID 1715;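 active = thallium flux slope more than 3 SD above or below the plate's solvent-only control mean, mostly below; inconclusive = the two repeat wells disagreed; inactive = no significant shift from solvent-only controls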
# HEK counter1 – acts in parental HEK cells, KCC2 counter-screen; shares compounds with Cl transport mod; HEK293 parental cells, thallium flux FluoZin2, ouabain; baseline-ratio fluorescence slope, 10–20 s after thallium; thallium flux rate (normalised fluorescence) at 10 µM; actives 46% (n = 3,700); AID 1716;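 active = thallium flux rate significantly above the same plate's solvent-only control wells, beyond their mean plus 3 SD; inconclusive = the two replicate wells gave conflicting results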
# KCC2 ouabain – confirmation of human KCC2 modulators with ouabain. shares compounds with Cl transport mod. raw Tl+ flux slope (below DMSO = inhibition, above = activation) at 10 µM. actives 48% (n = 3,700). HEK293-KCC2, thallium flux FluoZin2 fluorescence; bidirectional: low = inhibitor, high = activator;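 active = thallium flux slope beyond 3 SD from same-plate DMSO control mean in most replicates, usually higher, sometimes lower; inconclusive = repeat tests gave conflicting results; inactive = no significant difference from controls in most replicates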;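 also: slope of initial-normalized fluorescence between seconds 10 and 20 after thallium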
# HEK293 Tl flux2 – acts in parental HEK cells, second KCC2 counter-screen; actives 33% (n = 3,700); shares compounds with Cl transport mod; AID 1718; HEK293 parental, thallium flux FluoZin-2 fluorescence slope; thallium flux slope at 10 µM;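 active = thallium flux slope above the same plate's solvent-control mean plus 3 SD in both duplicate wells; inconclusive = duplicate wells that disagreed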;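 also: run without ouabain in cells lacking the KCC2 cotransporter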
# A number is an active result; 0 = inactive; ? = inconclusive; - = no result shown. Shown are actives, neighbours in structure and some others; about 2.6% of the full set was active somewhere.
SMILES,Rad51 HR inh,CHT inh,CHT allo act,Cl transport mod,KCC2 secondary,KCC2 bumet counter,KCC2 sec2,HEK counter1,KCC2 ouabain,HEK293 Tl flux2
O=C(/C=C\c1ccccc1)NCC(=O)N/N=C/c1ccc(O)cc1O,-,0,0,-,-,-,-,-,-,-
CCOC(=O)C1=C(c2ccccc2)OC(N)=C(C#N)C1c1cccs1 (stereo not drawn),0,0,0,0,-,-,-,-,-,-
COCc1nnc(NC(=O)CSc2ccc(C)cc2)s1,0,0,0,0,-,-,-,-,-,-
CCOC(=O)N1CCN(C(=O)CSc2ccc3nnc(-c4ccccn4)n3n2)CC1,0,0,0,0,-,-,-,-,-,-
C=CCN(CC=C)C(=S)NC(=O)/C=C/c1ccc(OC)cc1,-,0,0,74,0.01,0.14,0.096,0.11,0.11,0.087
O=C(N/N=C/c1ccc(OCc2ccccc2)cc1)c1cc[n+](Cc2ccccc2)cc1,0,0,0,-3.4,0,?,0.024,0,?,0
O=C(CSc1nnc(-c2ccc3c(c2)OCO3)o1)Nc1ncc(C(F)(F)F)cc1Cl,0,0,0,27,0.016,0.042,0,?,0.045,?
O=C(OCn1ncc(Cl)c(Cl)c1=O)c1cccc(C(F)(F)F)c1,0,0,0,-,0,?,0,0.0059,0.015,0
Cc1cccc(-n2cc(-c3ccc([N+](=O)[O-])cc3)[nH]c2=S)c1,0,0,0,5.1,?,0.017,0,0.019,0.028,0.015
CS(=O)(=O)N(CC(=O)N/N=C/c1cccc2c1OCCO2)c1ccccc1Br,0,0,0,0,-,-,-,-,-,-
O=C(CN(c1ccc(F)cc1)S(=O)(=O)c1ccccc1)NC1CC2CCC1C2 (stereo not drawn),-,0,0,-,-,-,-,-,-,-
O=C(CCCN1C(=O)/C(=C/c2ccccc2Cl)SC1=S)NNC(=O)c1cccnc1,-,0,0,-4.91,0,0,0,0,0.0165,0
CC1CC(C)CN(C(=O)COC(=O)CNC(=O)C23CC4CC(CC(C4)C2)C3)C1 (stereo not drawn),-,0,0,-,-,-,-,-,-,-
C/C(CC(=O)Nc1ccc(C)c(Cl)c1)=N\NC(=O)c1ccco1,-,0,0,0,-,-,-,-,-,-
S=C(N/N=C/c1ccc(Br)cc1)N1CCCCC1,-,0,0,-,-,-,-,-,-,-
CCn1ncc(Br)c1C(=O)Nc1ccc(C(=O)OC(C)C)cc1,0,0,0,5.25,0,0,0,0,0,0
Cc1ccc(NC(=O)CSCc2ccc(F)cc2)cc1,0,0,0,0,-,-,-,-,-,-
CCc1nnc(NC(=O)CSc2nnc(COc3ccccc3C)o2)s1,0,0,0,-,0,?,0.025,?,0.016,0
O=C(NC(=S)N1CCN(C/C=C/c2ccccc2)CC1)c1ccco1,0,0,0,4.2,0,0.015,0,0.014,?,0.016
Cc1ccc(-c2nn(C)c(=O)c3ccccc23)cc1CNS(C)(=O)=O,0,0,0,-,-,-,-,-,-,-
COc1cc(/C=C(\C#N)C(=O)Nc2ccccc2F)ccc1OCCN1CCOCC1,-,0,0,-,-,-,-,-,-,-
O=C(O)CC/C(=N/NC(=O)c1cccs1)c1ccccc1,-,0,0,0,-,-,-,-,-,-
C=C(C)c1cccc(C(C)(C)NC(=O)N2CCC(C(N)=O)CC2)c1,0,0,0,-3.19,0,?,0,0,0,0
O=C(NCc1cccnc1)c1c(O)c2cccc3c2n(c1=O)CCC3,0,0,0,-,-,-,-,-,-,-
CC(C)C(=O)NCc1cc(-c2ccccc2)no1,0,0,0,0,-,-,-,-,-,-
SMILES,Rad51 HR inh,CHT inh,CHT allo act,Cl transport mod,KCC2 secondary,KCC2 bumet counter,KCC2 sec2,HEK counter1,KCC2 ouabain,HEK293 Tl flux2
CCC(CC)COC(=O)C1=C(C)NC(=O)NC1c1cccc([N+](=O)[O-])c1 (stereo not drawn),-,0,0,-,-,-,-,-,-,-
COc1ccc(CCOC(=O)c2cccc(NC(C)=O)c2)cc1,-,0,0,-,-,-,-,-,-,-
Cc1ccc(CN(C)C(=O)C2CCC(=O)N(C3CCCCCC3)C2)cc1 (stereo not drawn),-,0,0,-,-,-,-,-,-,-
O=C(Nc1ccc2c(c1)CCC2)c1ccc(Cl)nc1,0,0,0,0,-,-,-,-,-,-
CNC(=O)c1c(NC(=O)c2cc(-c3cc(C)c(C)cc3O)n[nH]2)sc2c1CCCC2,0,0,0,0,-,-,-,-,-,-
Cc1ccc2nc(N/C(=N/S(=O)(=O)c3ccc(F)cc3F)c3ccccc3)sc2c1,-,0,0,21,0,0.0094,0,0.0096,0,?
CCOCCn1c(CN2CCN(CC)CC2)nc2c1c(=O)n(C)c(=O)n2C,-,0,0,6.27,0,0,0,0,0,0
N#C/C(=C(/O)COc1ccccc1)c1nc2ccccc2s1,0,0,0,-5.4,?,0,0.022,0,0,0
CCCCn1c(NC(=O)c2ccccc2)nc2ccccc21,0,0,0,13.4,0,0.0303,0,?,0.0299,?
O=C(Nc1ccccc1)/C(=C\c1ccncc1)NC(=O)c1ccccc1,0,0,0,5.4,0,0,0,?,0,0
COc1ccc(C(=O)Nc2cccc3cccnc23)cc1OC,0,0,0,-6.3,0,0,0,0,0,0
CC(C)C(=O)Nc1ncc(Cc2ccccc2Cl)s1,0,0,0,0,-,-,-,-,-,-
CSc1ccccc1NC(=S)Nc1ccc(S(N)(=O)=O)cc1,0,0,0,3.02,0,0.00752,0,0.00965,?,?
COCCNc1nc2nonc2nc1N(C)Cc1cccc2cnccc12,0,0,0,-3.14,0,0,0,0,?,0
CCOC(=O)C1=C(CC)Nc2ccccc2N/C1=N\S(=O)(=O)c1cc(Br)ccc1Br,0,-,-,-4.03,0,?,0.0236,0.00634,0.0152,?
Cc1ccc(NC(=O)Cc2ccc(F)cc2)cc1,0,0,0,2.6,0,0,0,0,0,0
CCc1ccc(-c2nc(CN3CCC(C(=O)N4CCN(c5ccccn5)CC4)CC3)c(C)o2)cc1,-,0,0,0,-,-,-,-,-,-
O=[N+]([O-])c1cc(S(=O)(=O)N2CCCC2)ccc1N/N=C1/CCCc2ccccc21,0,0,0,-3.99,0,0,0,0,0,?
